Experiment [1] has as its system rhinovirus B14. Briefly: Minimum inhibitory concentration in vitro against HRV-14 in a plaque reduction assay. It is filed as functional, human rhinovirus type 14. The note with it: Rhinovirus B. In a few lines:
(§1)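 Plaque reduction assay in HeLa-Ohio cells. MIC is the concentration (μM) that cut plaque number by 50%.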
A general note: Plaque reduction counts the foci of infection that form in a cell layer.

Experiment [2] has as its system Human rhinovirus sp. Briefly: (§2) In vitro inhibition of 80% of the serotypes. It counts as functional. In a few lines:
(§3)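 Fifteen rhinovirus serotypes (HRV-14 plus 14 more) were each run in a plaque reduction assay in HeLa-Ohio cells. The MIC for each serotype was the μM concentration giving 50% plaque reduction. MIC80 is the concentration that inhibited 80% of the serotypes tested.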

Experiment [3] concerns rhinovirus B14. Briefly: Minimum inhibitory concentration in vitro against HRV-14 in a plaque reduction assay; NA=Not active. It counts as functional, organism-based. The conditions noted are these: human rhinovirus type 14. In a few lines: as §1
The subject of another experiment is Human rhinovirus 1A. Briefly: Minimum inhibitory concentration against human rhinovirus serotype 1A. It counts as functional. In short, it runs like this: as §1
A further experiment relates to rhinovirus A1B. Briefly: Minimum inhibitory concentration against human rhinovirus serotype 1B. It is filed as functional. The note with it: Rhinovirus A. In short, it runs like this:
as §1

Experiment [4] relates to rhinovirus A2. Briefly: (§4) Minimum inhibitory concentration against human rhinovirus serotype 2. It counts as functional. The conditions noted are these: Rhinovirus A. In short, it runs like this:
as §1

For another experiment, the system named is rhinovirus A21. Briefly: Minimum inhibitory concentration against human rhinovirus serotype 21. It is filed as functional. The note with it: Rhinovirus A. In a few lines: as §1
The next experiment deals with rhinovirus A22. Briefly: Minimum inhibitory concentration against human rhinovirus serotype 22. It counts as functional. The conditions noted are these: Rhinovirus A. In short, it runs like this:
as §1

The test system of a further experiment is rhinovirus A25. Briefly: Minimum inhibitory concentration against human rhinovirus serotype 25. The conditions noted are these: Rhinovirus A. It is filed as functional. In a few lines:
as §1

A further experiment deals with rhinovirus A30. Briefly: Minimum inhibitory concentration against human rhinovirus serotype 30. The conditions noted are these: Rhinovirus A. It is filed as functional. In short, it runs like this: as §1
A further experiment has as its system rhinovirus A41. Briefly: Minimum inhibitory concentration against human rhinovirus serotype 41. It is filed as functional. The conditions noted are these: Rhinovirus A. In short, it runs like this: as §1
The next experiment has as its system rhinovirus B6. Briefly: Minimum inhibitory concentration against human rhinovirus serotype 6. It counts as functional. The conditions noted are these: Rhinovirus B. In a few lines: as §1
A further experiment relates to rhinovirus A67. Briefly: Minimum inhibitory concentration against human rhinovirus serotype 67. It counts as functional. The conditions noted are these: Rhinovirus A. In a few lines:
as §1

The test system of another experiment is rhinovirus B86. Briefly: Minimum inhibitory concentration against human rhinovirus serotype 86. It counts as functional. The note with it: Rhinovirus B. In short, it runs like this: as §1
The subject of another experiment is rhinovirus A89. Briefly: Minimum inhibitory concentration against human rhinovirus serotype 89. It is filed as functional. The note with it: Rhinovirus A. In short, it runs like this: as §1
The test system of experiment [5] is rhinovirus A2. The experiment is described as §4. It counts as functional. The conditions noted are these: Rhinovirus A. In a few lines: as §1
The source holds these as a separate data set.

Experiment [6] has as its system rhinovirus B14. Briefly: Minimum inhibitory concentration against human rhinovirus serotype 14. The note with it: Rhinovirus B. It is filed as functional. In short, it runs like this:
as §1

In the next experiment the test system is rhinovirus A15. Briefly: Minimum inhibitory concentration against human rhinovirus serotype 15. It is filed as functional. The conditions noted are these: Rhinovirus A. In short, it runs like this: as §1
Another experiment relates to rhinovirus A50. Briefly: Minimum inhibitory concentration against human rhinovirus serotype 50. It counts as functional. The note with it: Rhinovirus A. In short, it runs like this:
as §1

For experiment [7], the system named is Human rhinovirus sp. The experiment is described as §2. It counts as functional. In short, it runs like this:
as §3
This is another data set of the same source.

Values after ≈ are worked out from the molar mass of the structure shown. Active and inactive are the calls of the source. The rule behind the calls is not given here.

In the experiment with rhinovirus B14 [1], `Cc1cc(CCCCCOc2c(Cl)cc(-c3ncco3)cc2Cl)on1` registered an MIC of 1.83 µM (≈ 0.698 µg/mL). For the same compound, the MIC80 against Human rhinovirus sp. [2] worked out at 1.71 µM (≈ 0.652 µg/mL).
Turning to `Cc1cc(CCCCCOc2c(Cl)cc(-c3ccsc3)cc2Cl)on1`, in the experiment on rhinovirus B14 [3], the MIC entry is “inactive”. The compound further returned an MIC80 with Human rhinovirus sp. [2] of 2.88 µM (≈ 1.14 µg/mL).
In the experiment on rhinovirus B14 [1], `Cc1cc(CCCCCOc2c(Cl)cc(-c3ccc(C)s3)cc2Cl)on1` registered an MIC of 5.2 µM (≈ 2.13 µg/mL). In addition, the MIC80 in the experiment on Human rhinovirus sp. [2] was determined as 1.71 µM (≈ 0.702 µg/mL).
As for `Cc1cc(CCCCCOc2c(Cl)cc(-c3nc(C)c(C)s3)cc2Cl)on1`, the MIC in the experiment on rhinovirus B14 [1] was 2.59 µM (≈ 1.1 µg/mL). Moreover, the MIC80 with Human rhinovirus sp. [2] amounted to 2.14 µM (≈ 0.91 µg/mL).
`Cc1cc(CCCCCOc2c(Cl)cc(-c3ccncc3)cc2Cl)on1`: the MIC in the experiment on rhinovirus B14 [1] is 0.97 µM (≈ 0.38 µg/mL).
For the compound `Cc1cc(CCCCCOc2c(Cl)cc(-c3cccn3C)cc2Cl)on1`, the MIC result with rhinovirus B14 [3] is “inactive”.
With `Cc1cc(CCCCCOc2c(Cl)cc(-c3nnn(C)n3)cc2Cl)on1`, the MIC in the experiment with rhinovirus B14 [1] was 0.38 µM (≈ 0.151 µg/mL); with Human rhinovirus 1A, 0.38 µM (≈ 0.151 µg/mL); with rhinovirus A1B, 0.05 µM (≈ 0.0198 µg/mL); in the experiment on rhinovirus A2 [4], 0.025 µM (≈ 0.00991 µg/mL); against rhinovirus A21, 0.02 µM (≈ 0.00793 µg/mL); in the experiment with rhinovirus A22, 0.008 µM (≈ 0.00317 µg/mL). In addition, the MIC came to 0.08 µM (≈ 0.0317 µg/mL) against rhinovirus A25; 0.23 µM (≈ 0.0911 µg/mL) with rhinovirus A30; 0.63 µM (≈ 0.25 µg/mL) in the experiment on rhinovirus A41; 0.23 µM (≈ 0.0911 µg/mL) against rhinovirus B6; 0.18 µM (≈ 0.0713 µg/mL) in the experiment with rhinovirus A67; 0.24 µM (≈ 0.0951 µg/mL) with rhinovirus B86. Further, the MIC in the experiment with rhinovirus A89 was 0.01 µM (≈ 0.00396 µg/mL); in the experiment with rhinovirus A2 [5], 0.025 µM (≈ 0.00991 µg/mL); in the experiment on rhinovirus B14 [6], 0.38 µM (≈ 0.151 µg/mL); with rhinovirus A15, 0.25 µM (≈ 0.0991 µg/mL); against rhinovirus A50, 0.06 µM (≈ 0.0238 µg/mL). This compound also registered an MIC80 against Human rhinovirus sp. [2] of 0.25 µM (≈ 0.0991 µg/mL).
In the experiment with rhinovirus B14 [1], `Cc1cc(CCCCCOc2c(Cl)cc(-c3nc(C)c(C)o3)cc2Cl)on1` yielded an MIC of 2.79 µM (≈ 1.14 µg/mL). For the same compound, the MIC80 in the experiment with Human rhinovirus sp. [2] turned out to be 1.3 µM (≈ 0.532 µg/mL).
In the case of `Cc1cc(CCCCCOc2c(Cl)cc(-c3ccc(C)o3)cc2Cl)on1`, the MIC with rhinovirus B14 [1] came out at 2.64 µM (≈ 1.04 µg/mL). The same compound returned an MIC80 against Human rhinovirus sp. [2] of 1.27 µM (≈ 0.501 µg/mL).
`Cc1cc(CCCCCOc2c(Cl)cc(C3=NCCC3)cc2Cl)on1`: in the experiment on rhinovirus B14 [3], the MIC result was “inactive”.
On to `Cc1cc(CCCCCOc2c(Cl)cc(-c3ccoc3)cc2Cl)on1`, for which, in the experiment on rhinovirus B14 [3], the MIC result was “inactive”. This compound gave an MIC80 with Human rhinovirus sp. [2] of 2.9 µM (≈ 1.1 µg/mL).
`Cc1cc(CCCCCOc2c(Cl)cc(-c3ccccn3)cc2Cl)on1` came in with an MIC in the experiment with rhinovirus B14 [1] of 6.64 µM (≈ 2.6 µg/mL). The compound also displayed an MIC80 against Human rhinovirus sp. [2] of 1.38 µM (≈ 0.54 µg/mL).
In the experiment with rhinovirus B14 [1], `Cc1cc(CCCCCOc2c(Cl)cc(-c3ccc(Cl)s3)cc2Cl)on1` came in with an MIC of 5.3 µM (≈ 2.28 µg/mL). The same compound showed an MIC80 with Human rhinovirus sp. [2] of 3.13 µM (≈ 1.35 µg/mL).
Take `Cc1cc(CCCCCOc2c(Cl)cc(-c3nnnn3C)cc2Cl)on1`: the MIC in the experiment with rhinovirus B14 [1] amounted to 2.04 µM (≈ 0.808 µg/mL). The MIC80 in the experiment on Human rhinovirus sp. [2] and against Human rhinovirus sp. [7] was 7.02 µM (≈ 2.78 µg/mL) in each case.
`Cc1cc(CCCCCOc2c(Cl)cc(-c3cnco3)cc2Cl)on1` returned an MIC in the experiment on rhinovirus B14 [1] of 12.8 µM (≈ 4.86 µg/mL). The compound further came in with an MIC80 against Human rhinovirus sp. [2] of 2.24 µM (≈ 0.854 µg/mL).
Take `Cc1cc(CCCCCOc2c(Cl)cc(-c3cccnc3)cc2Cl)on1`: the MIC against rhinovirus B14 [1] worked out at 6.6 µM (≈ 2.58 µg/mL).
In turn, `Cc1cc(CCCCCOc2c(Cl)cc(-c3ccco3)cc2Cl)on1` gave an MIC with rhinovirus B14 [1] of 0.71 µM (≈ 0.27 µg/mL). The compound also returned an MIC80 with Human rhinovirus sp. [2] of 1.05 µM (≈ 0.399 µg/mL).
Turning to `Cc1cc(CCCCCOc2c(Cl)cc(-c3cccc(C)n3)cc2Cl)on1`, the MIC against rhinovirus B14 [1] amounted to 5.88 µM (≈ 2.38 µg/mL). In the experiment on Human rhinovirus sp. [2], this compound registered an MIC80 of 1.93 µM (≈ 0.782 µg/mL).
`Cc1cc(CCCCCOc2c(Cl)cc(-c3cccs3)cc2Cl)on1`: in the experiment on rhinovirus B14 [1], the MIC was 7.32 µM (≈ 2.9 µg/mL). In the experiment with Human rhinovirus sp. [2], the MIC80 is 1.11 µM (≈ 0.44 µg/mL).
Turning to `Cc1cc(CCCCCOc2c(Cl)cc(C3=NCCO3)cc2Cl)on1` [WIN-54954], the MIC in the experiment on rhinovirus B14 [1] worked out at 1.2 µM (≈ 0.46 µg/mL); against Human rhinovirus 1A, 2.51 µM (≈ 0.962 µg/mL); against rhinovirus A1B, 0.17 µM (≈ 0.0652 µg/mL); in the experiment on rhinovirus A2 [4] it was 0.023 µM (≈ 0.00882 µg/mL); in the experiment on rhinovirus A21, 0.02 µM (≈ 0.00767 µg/mL); against rhinovirus A22, 0.02 µM (≈ 0.00767 µg/mL). The MIC against rhinovirus A25 worked out at 0.29 µM (≈ 0.111 µg/mL); in the experiment on rhinovirus A30, 0.09 µM (≈ 0.0345 µg/mL); against rhinovirus A41, 0.89 µM (≈ 0.341 µg/mL); with rhinovirus B6, 0.23 µM (≈ 0.0882 µg/mL); in the experiment with rhinovirus A67, 0.18 µM (≈ 0.069 µg/mL); against rhinovirus B86, 0.21 µM (≈ 0.0805 µg/mL). Also, the MIC in the experiment with rhinovirus A89 stood at 0.02 µM (≈ 0.00767 µg/mL); against rhinovirus B14 [6] it was 1.2 µM (≈ 0.46 µg/mL); with rhinovirus A15, 0.41 µM (≈ 0.157 µg/mL); against rhinovirus A50, 0.06 µM (≈ 0.023 µg/mL). For the same compound, in the experiment with Human rhinovirus sp. [2], the MIC80 is 0.33 µM (≈ 0.126 µg/mL).

The values are drawn from ChEMBL document CHEMBL1126110, “Antirhinoviral activity of heterocyclic analogs of Win 54954” (1992).
